These entries were drawn from the full list.
PGC1a acetyl up – raises PGC1a acetylation signal in U2OS cells. U2OS PGC1a acetylation AlphaScreen, overnight. 350,000 tested, 0.21% active. activation, % at 15.6 µM. AID 651723;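 active = every replicate reaching activation of at least 50%, whatever the mean replicate activation; inconclusive = replicates that disagree or another doubt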;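 note: hits raise the AlphaScreen acetylation signal above neutral controls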
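Incubation: overnight compound treatment, 37 °C. System: U2OS cells transduced with flag-tagged PGC1a and GCN5 acetyltransferase. Detection: AlphaScreen lysate read. Compound: single-point compound dosing.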
Hep G6PC suppr – PGC-1a acetylation activators affecting G6PC expression in hepatocytes; G6PC suppression (normalized activity, % of positive control; higher = more suppression), % at 26 µM; 240 tested, under 10 active; primary mouse hepatocytes, G6PC mRNA qPCR, forskolin; shares compounds with PGC1a acetyl up;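 active = dose curves showing G6PC suppression whose half-maximal dose is at most twice the top valid dose; inconclusive = flat curves with moderate negative activity, or unreliable fits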;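 note: G6PC expression relative to GAPDH housekeeping gene as delta delta Ct; 0% = median of neutral control wells and 100% = median of positive control wells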
Hep PCK1 suppr – PGC-1a acetylation activator altering hepatocyte PCK1 expression; shares compounds with PGC1a acetyl up; primary mouse hepatocytes, PCK1 mRNA qPCR, forskolin-stimulated; PCK1 expression decrease, unspecified at 26 µM; 230 tested, under 10 active; AID 743465;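 active = compounds lowering PCK1 expression whose fitted half-maximal concentration is at most twice the top tested dose; inconclusive = flat fit with moderate opposite-direction effect, or poor fit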;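 note: values are delta delta Ct of PCK1 relative to GAPDH; higher delta delta Ct means lower PCK1 expression so positive values indicate hits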
Hep PGC-1a down – PGC-1a acetylation activators affecting PGC-1a expression in hepatocytes. 240 tested, under 10 active. shares compounds with PGC1a acetyl up. max activity (PGC-1a expression decrease), %. primary mouse hepatocytes, PGC-1a mRNA qPCR, forskolin; top dose 26 µM. AID 743467;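 active = compound lowering PGC-1a expression with fitted half-maximal concentration at most twice its top tested dose; inconclusive = flat curve with moderate opposite-direction effect, or poor fit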;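 note: 0% = neutral control wells median and 100% = positive control wells median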
An asterisk follows results filed as active; i = inactive; ? = inconclusive.

SMILES | PGC1a acetyl up | others
COc1ccc(-n2nnnc2C(CCc2ccccc2)N2CCC(n3c(=O)[nH]c4ccccc43)CC2)cc1 (centres undefined) | -55
CC1=CC2OC3CC4OC(=O)C=CC=CC(=O)OCCC(C)C(O)C(=O)OCC2(CC1)C4(C)C31CO1 (centres undefined) | -77
CC(C)(C)n1nnnc1C(CCc1ccccc1)N1CCC2(CC1)C(=O)NCN2c1ccccc1 (centres undefined) | 71*
CCCCN1C(=O)NC(=O)C2(Cc3c(nc4c(C)cccn4c3=O)N3CCc4ccccc4C32)C1=O (centres undefined) | 68*
O=C1CN=C(c2ccc[nH]2)c2cc(Cl)ccc2N1 | -41
CC1=CC2OC3CC4OC(=O)C=CC=CC(C(C)O)OCC(O)C5(C)OC5C(=O)OCC2(CC1O)C4(C)C31CO1 (centres undefined) | -87
CCC1(OC(=O)CN)C(=O)OCc2c1cc1n(c2=O)Cc2cc3ccccc3nc2-1 (centres undefined) | -43
CC(=O)OC1CC(OC2C(O)CC(OC3C(O)CC(OC4CCC5(C)C(CCC6C5CCC5(C)C(C7=CC(=O)OC7)CCC65O)C4)OC3C)OC2C)OC(C)C1OC1OC(CO)C(O)C(O)C1O (centres undefined) | -56
CCn1cc(C(=O)N2CCOCC2)c2ccccc21 | -59
Cc1ccc(CS(=O)(=O)CCC(=O)N2CCC3(CC2)OCCO3)cc1 | -44
C[C@@H]1C[C@@H]([C@H](O)CC2CC(=O)NC(=O)C2)C(=O)[C@@H](C)C1 | -73
CC1CCCN(CC(=O)N2CCCc3ccccc32)C1 (centres undefined) | -43
Cc1ccc2c(c1)CC1(CN2C)C(=O)NC(=O)N(C(C)C)C1=O (centres undefined) | 51*
CC12CCC(O)CC1CCC1C2CCC2(C)C(C3=CC(=O)OC3)CCC12O (centres undefined) | -80
CC(=O)OC1(C)CC(C)C(=O)C(C(O)CC2CC(=O)NC(=O)C2)C1 (centres undefined) | -93
COc1cccc(C(c2nnnn2C2CCCCC2)N2CCC3(CC2)C(=O)NCN3c2ccccc2)c1OC (centres undefined) | 72*
Cc1cccc(C)c1-n1nnnc1C(c1cccs1)N1CCC(n2c(=O)[nH]c3ccccc32)CC1 (centres undefined) | ? | Hep G6PC suppr=401;Hep PCK1 suppr=251;Hep PGC-1a down=377
Oc1ccc2c3c1O[C@H]1[C@@H](O)CC[C@@]4(O)[C@@H](C2)N(CC2CCC2)CC[C@]314 | -57
CN1C(=O)/C(=C\c2ccc(N3CCCCC3)o2)C(=O)NC1=S | 54*
Cc1ccc(OC(=O)N(C)C[C@H]2OCc3ccccc3-c3c(n(C)c4ccccc34)C(=O)N([C@H](C)CO)C[C@H]2C)cc1 | 229* | Hep G6PC suppr=92;Hep PCK1 suppr=101;Hep PGC-1a down=158
C=C1C(=O)O[C@@H]2C[C@@H](C)[C@@H]3C=CC(=O)[C@@]3(C)[C@@H](O)[C@H]12 | -47
CC(=O)OC(C)(C)/C=C/C(=O)C(C)(O)C1C(O)CC2(C)C3CC=C4C(CC(O)C(=O)C4(C)C)C3(C)C(=O)CC12C (centres undefined) | -70
COc1ccccc1OCC(=O)Nc1ccc(Cl)cc1C(=O)c1ccccc1 | ? | Hep G6PC suppr=24;Hep PCK1 suppr=80;Hep PGC-1a down=58
C1=NCCc2c1[nH]c1ccccc21 | 156*
C[C@H]1CCC/C=C/C2C[C@H](O)CC2[C@H](O)/C=C/C(=O)O1 (some centres undefined) | -72
SMILES | PGC1a acetyl up | others
COc1ccc(OC(=O)N(C)C[C@H]2OCc3ccccc3-c3c(n(C)c4ccccc34)C(=O)N([C@@H](C)CO)C[C@H]2C)cc1 | 62* | Hep G6PC suppr=13;Hep PCK1 suppr=48;Hep PGC-1a down=46
CC(=O)c1c(C)n(C2CCCCC2)c2ccc(O)cc12 | -55
CCOCCN1CCC(OC(C)=O)C(C)C1 (centres undefined) | -42
CN1CCN(Cc2cc(C(C)(C)C)c(O)c(C(C)(C)C)c2)CC1 | 130*
O=C1NCN(c2ccccc2)C12CCN(C(c1cc3ccccc3o1)c1nnnn1C1CCCCC1)CC2 (centres undefined) | 84*
CN1CCN(c2ccc([N+](=O)[O-])c3no[n+]([O-])c23)CC1 | -63
O=c1[nH]c2ccccc2n1C1CCN(C(CCc2ccccc2)c2nnnn2Cc2ccccc2)CC1 (centres undefined) | -103
CC(=O)OC1CC2OC3C=C(C)CCC3(C)C1(C)C21CO1 (centres undefined) | -87
CC(=O)O[C@H]1C[C@@H]2OC3C=C(C)CCC3(C)[C@@]1(C)[C@@]21CO1 (some centres undefined) | -84
CCC1CN2CCc3cc(OC)c(OC)cc3C2CC1CC1NCCc2c1[nH]c1ccc(O)cc21 (centres undefined) | -70
CC(O)C1C=CC=CC(=O)OC2CC3OC4C5OC5(C)C(O)CC4(COC(=O)C(O)C(C)CCO1)C2(C)C31CO1 (centres undefined) | -87
CC[C@H](C)[C@@H]1NC(=O)CNC(=O)c2csc(n2)[C@H](C(C)(C)O)OC(=O)C(C)(C)[C@H](CCCC(C)(Cl)Cl)OC(=O)c2csc1n2 | -60
CNc1cc(Cl)c2nonc2c1[N+](=O)[O-] | -68
CC1CCC[C@H](O)CCCCCc2cc(O)cc(O)c2C(=O)O1 (some centres undefined) | -47

Source: PubChem BioAssay
